PGC1a acetyl inh – PGC1a acetylation modulation, inhibitor mode | U2OS PGC1a acetylation, AlphaScreen anti-acetyl-lysine; with virally co-expressed GCN5 acetyltransferase | inhibition, % at 15.6 µM | 0.17% of 350,000 active | AID 651687;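 active = every replicate shows inhibition of at least 40%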;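 note: 0% = neutral control wells and 100% = positive control wells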
PAX8 inh HTS – lowers PAX8-driven luciferase in RMG-I cells; RMG-I TPO-luciferase reporter, SteadyGlo, 24 h; inhibition, % at 12.6 µM; 1.2% of 360,000 active; AID 652154;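 active = mean replicate inhibition at least 60% with every replicate also reaching 60%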;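 note: luciferase light reporting Pax8 driven TPO promoter activity; plate controls were median of neutral control wells for no effect and mitoxantrone controls for full effect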
FGF22 binding – shifts melting point of recombinant human FGF22. recombinant FGF22 thermal shift, SYPRO orange fluorescence; percent of sucrose octasulfate shift, DMSO zero. activity (Tm shift, normalised), % at 9.99 µM. 1.5% of 340,000 active. AID 651658;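 active = mean Tm shift, scaled 0 neutral to 100 positive control, at about 1.3% or above, every replicate too, limit read from the data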
Target sequence (Q9HCT0 whole entry, looked up): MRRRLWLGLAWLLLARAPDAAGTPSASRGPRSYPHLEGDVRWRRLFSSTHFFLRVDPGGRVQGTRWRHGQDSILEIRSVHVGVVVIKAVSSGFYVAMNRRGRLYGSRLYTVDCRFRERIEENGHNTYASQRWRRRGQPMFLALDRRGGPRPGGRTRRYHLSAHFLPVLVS
EWS-Fli inh – inhibitors of EWS/Fli oncoprotein transcriptional activity; A673 NR0B1-luciferase reporter, viability-normalised; inhibition, % at 12.6 µM; 0.67% of 350,000 active; AID 651661;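 active = mean inhibition of at least 50% after viability correction, with every replicate also passing that limit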;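 note: firefly luciferase signal divided by Alamar Blue viability fluorescence both relative to DMSO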
FN deposit inh – fibronectin deposition inhibition. AID 743247. inhibition, % at 12.6 µM. AH1F fibroblasts, Alexa488-fibronectin deposition fluorescence, overnight. 0.086% of 350,000 active;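 active = mean inhibition across replicates of 30% or more, regardless of how many single replicates reach that level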;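 note: positive control wells lacked labelled fibronectin entirely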
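Material: AH1F fibroblast monolayer depositing Alexa488-labelled fibronectin into matrix / Amount: 10000 AH1F cells per well / Signal: fluorescence 485/525 nm / Medium: DMEM, 2% serum / Compound: single dose, pinned / Incubation: 1 h cell adhesion before compound, then overnight fibronectin incubation / Reagent: Alexa488-FN, 24 nM final / Read-out: inhibition of fibronectin deposition signal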
Env fusion inh – inhibitors of HIV Env-mediated cell fusion; HeLa-JRFL Env/CEM21 cell fusion, luciferase; inhibition, % at 12.3 µM; 1.1% of 360,000 active; AID 651610;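 active = mean replicate inhibition score of at least 50 and every replicate individually at or above 50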;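 note: 0% = plate neutral controls and 100% = maraviroc near 300 nM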
* hit, by the source's call; ? = inconclusive; / = no result shown; [ ] = another dose, or the depositor's remark. A selection: hits, their analogues and other compounds. The true share with any hit is near 3.1%.

SMILES | PGC1a acetyl inh | PAX8 inh HTS | FGF22 binding | EWS-Fli inh | FN deposit inh | Env fusion inh
Cc1noc(C)c1S(=O)(=O)Nc1cccc2c1O[C@H](CN(C)Cc1ccc(-c3ccccc3)cc1)[C@H](C)CN([C@@H](C)CO)C2=O | -7 | -9 | 0 | -4 | / | 24[16.7 µM]
C[C@H]1CN([C@@H](C)CO)S(=O)(=O)c2ccc(C#CC3CCCC3)cc2O[C@@H]1CN(C)Cc1cccnc1 | -2 | 98* | -1 | 19 | 9 | 21[16.7 µM]
CO[C@H]1CN(C)C(=O)c2cc(NC(C)=O)ccc2OC[C@@H](C)NC[C@H]1C | 26 | -6 | 1 | 12 | / | 13[16.7 µM]
CCS(=O)(=O)N[C@@H]1CC[C@H](CC(=O)NC2Cc3ccccc3C2)O[C@H]1CO | -15 | -2 | 0 | -7 | -5 | 29[16.7 µM]
O=C1C=C(NCCc2cc(Br)c(O)c(Br)c2)C(=O)c2ncccc21 | / | 101* | 0 | 19 | 7 | -2
CCCNC(=O)Nc1ccc2c(c1)OC[C@@H](C)N(C(=O)C1CCC1)C[C@H](C)[C@H](OC)CN(C)C2=O | / | -8 | 0 | 3 | -2 | /
C1CCN(C2CCN(c3nc4nonc4nc3N3CCSCC3)CC2)C1 | / | -11 | 43* | 10 | -5 | -33
CN(CC(=O)NCCc1ccc(S(N)(=O)=O)cc1)CC(=O)Nc1ccc(Cl)c(C(F)(F)F)c1 | / | 23 | 0 | 8 | 2 | 93*
CCCC1=[N+](CC(=O)c2ccccc2)CCn2cccc21 | / | 10 | / | / | -3 | 4
COc1ccc(OC)c2[nH]c(=O)c(CCNC(=O)c3cccs3)cc12 | / | -5 | 44* | -17 | 11 | 5
NC(=O)c1sc2nc3c(c(-c4cccs4)c2c1N)CCCCC3 | ? | / | / | / | 9 | 126*
COC(=O)c1cc(NC(=O)/C=C/c2ccccc2)ccc1O | / | -137 | 43* | -26 | -6 | -8
CNCC(=O)Nc1ccc(Cl)c(C(F)(F)F)c1 | / | 15 | 43* | -1 | -9 | 2
COc1ccc(CN(C)C[C@H]2OCCCC[C@@H](C)Oc3ccc(NS(=O)(=O)c4ccc(OC)cc4)cc3C(=O)N([C@H](C)CO)C[C@H]2C)cc1 | 3 | 13 | 0 | / | -14 | /
O=C1CCC(=O)N[C@@H](c2ccccc2)C/C=C\CCN1 | / | / | / | / | 4 | /
CN1CCN(CC(=O)Nc2nc3c(s2)CCCC3)CC1 | 0 | 13 | 0 | 6 | -17 | -4
Cc1cc(C2CCCCC2)n(O)c(=O)c1 | 14 | 73* | 0 | 31 | -5 | 9
O=C(OCCN1C(=O)c2cccc3c(N4CCOCC4)ccc(c23)C1=O)c1ccc(Cl)cc1 | / | 61* | / | / | 7 | -7
CCOC(=O)Cc1cc(=O)n2[nH]c(C)c(-c3ccccc3)c2n1 | -6 | 9 | / | / | -5 | -48
C[C@@H]1CN([C@@H](C)CO)C(=O)Cc2cc(NC(=O)Nc3ccc(F)cc3)ccc2O[C@H]1CN(C)C(=O)Nc1ccc(C(F)(F)F)cc1 | -3 | 26 | 1 | 19 | / | 12[16.7 µM]
C=CCN1C(=O)[C@]2(O[C@H](CCn3cc([C@H](O)c4ccccc4)nn3)[C@@H]([Si](C)(C)c3ccc(OC)cc3)[C@@H]2C)c2cc(N3CCOC3=O)ccc21 | / | 1 | 0 | 16 | / | -3[16.7 µM]
CCCCOCCCNc1ncnc2c1[nH]c1ccccc12 | / | / | / | / | -1 | 88*
CNC[C@@H]1Oc2ccc(NS(=O)(=O)c3ccc(C)cc3)cc2C(=O)N([C@@H](C)CO)C[C@@H]1C | -6 | -9 | 0 | -8 | / | /
CCOC(=O)c1c(C)[nH]c(C(=O)COC(=O)COc2ccc(OC)cc2)c1C | / | 0 | 44* | 2 | -1 | -7
COc1ccc(S(=O)(=O)N(C)C[C@@H]2Oc3c(NC(=O)Nc4ccc(C(F)(F)F)cc4)cccc3C(=O)N([C@@H](C)CO)C[C@@H]2C)cc1 | 1 | -33 | 0 | -13 | 6 | -1[16.7 µM]
O=C(NN=C1CCCCCC1)c1ccc2c(c1)OCO2 | / | -55 | 43* | 3 | 8 | -9

Screening data from PubChem BioAssay.
